Only some compounds are listed: those with a hit (about 2.7% of all), similar ones and a draw of the others.
DENV2 CPE rescue – inhibitors of DENV2 cytopathic effect, primary screen, cell-based, plate reader, single concentration | DENV2-infected cells, cytopathic effect rescue | CPE inhibition, % at 9.99 µM | hit rate 1.7% among 350,000 | AID 651640, 2012; in the data active = CPE inhibition above about 20%, passing the limit was not always enough; inconclusive = no clear call, values can overlap the other calls; tested in BHK-21 cells
AF4-AF9 inh – inhibitors of AF4 peptide binding to AF9, primary screen, biochemical, AlphaScreen, biotin-AF4 peptide, FLAG-AF9, single point; AID 651704, 2012; hit rate 0.47% among 350,000; Protein AF-9 (Homo sapiens), P42568; inhibition, % at 10 µM;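 active = every replicate reaching a set inhibition limit, whatever the replicate mean, cut at about 25% in these data; inconclusive = mean inhibition reaches that limit but some replicates miss it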
Target sequence (P42568 whole entry, looked up): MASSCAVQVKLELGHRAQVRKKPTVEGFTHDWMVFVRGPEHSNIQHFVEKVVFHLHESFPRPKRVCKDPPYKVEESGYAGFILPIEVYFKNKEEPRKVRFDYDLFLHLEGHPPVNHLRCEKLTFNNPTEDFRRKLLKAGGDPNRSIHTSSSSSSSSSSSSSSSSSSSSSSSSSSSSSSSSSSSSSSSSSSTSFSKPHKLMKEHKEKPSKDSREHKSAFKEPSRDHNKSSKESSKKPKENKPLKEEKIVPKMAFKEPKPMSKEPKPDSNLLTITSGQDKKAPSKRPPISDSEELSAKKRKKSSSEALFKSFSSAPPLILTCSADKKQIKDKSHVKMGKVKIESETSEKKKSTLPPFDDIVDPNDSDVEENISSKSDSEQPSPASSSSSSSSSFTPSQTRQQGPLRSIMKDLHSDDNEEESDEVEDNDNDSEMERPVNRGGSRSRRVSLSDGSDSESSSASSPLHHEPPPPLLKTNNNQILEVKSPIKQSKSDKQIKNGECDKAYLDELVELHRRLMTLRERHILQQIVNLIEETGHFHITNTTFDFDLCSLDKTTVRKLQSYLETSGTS
CaV13 FRET inh – Disruptors of the CACNA1D IQ motif to Ca2+-dependent inactivation inhibitor domain association, primary screening, Förster resonance energy transfer in intact living … | HEK cells, CFP/YFP FRET ICDI-IQ, plate reader, 10 min; percent FRET-ratio fall versus neutral wells | inhibition, % at 12.3 µM | hit rate 0.098% among 340,000;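 active = mean replicate inhibition of at least 30% and at least 1% of replicates passing that level; inconclusive = only one of the two criteria is met; inactive = neither criterion is met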
S100A4 inh HTS – inhibitors of S100A4-myosin IIA peptide binding, primary screen, biochemical, fluorescence polarization, TAMRA-MyoIIA peptide | hit rate 0.14% among 360,000 | inhibition, % at 10.7 µM | Protein S100-A4 (Homo sapiens), P26447 | AID 652163, 2013;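 active = mean inhibition of at least 70% across replicates, with every replicate also reaching that level; inconclusive = mean inhibition reaches 70% but some replicates fall short; inactive = mean inhibition below 70%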
Target sequence (P26447 whole entry, looked up): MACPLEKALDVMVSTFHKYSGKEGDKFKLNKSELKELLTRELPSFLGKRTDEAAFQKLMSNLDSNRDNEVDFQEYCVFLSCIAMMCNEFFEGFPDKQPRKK
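Material: S100A4 monomer protein | Medium: HEPES pH 7.2 with CaCl2, KCl, NaCl, DTT, Triton | Reagent: Labelled myosin peptide probe, 5 nM | Doses: One dose per compound | Times: 5 min incubation before reading | Benchmarks: Neutral control DMSO, positive control TFP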
SIRT5 block – SIRT5 desuccinylase inhibitors, primary screen, biochemical, fluorescence imaging, single point, set 5; Purified SirT5, succinyl-peptide AMC, trypsin-coupled fluorescence; inhibition, % at 15 µM; hit rate 1.1% among 330,000; AID 652115, 2013; in the data active = inhibition above about 15%; inconclusive = no clear call, values can overlap the other calls
Hits are given with their value; . = inactive; ? = inconclusive; / = not tested or not shown; ! = not active in a repeat.

SMILES	DENV2 CPE rescue	AF4-AF9 inh	CaV13 FRET inh	S100A4 inh HTS	SIRT5 block
O=C(Cn1nc(-c2ccc(F)cc2)ccc1=O)Nc1ccc2c(c1)OCCO2	.	.	.	.	.
CO[C@@H]1CN(C)C(=O)c2cc(NC(=O)Nc3ccccc3)ccc2OC[C@@H](C)N(C(=O)CN(C)C)C[C@H]1C	.	.	/	.	.
C[C@@H]1CCCCO[C@H](CN(C)Cc2ccc(C(F)(F)F)cc2)[C@@H](C)CN([C@@H](C)CO)C(=O)c2cc(N(C)C)ccc2O1	.	.	/	.	.
Cc1ccc(N(C)C)cc1	22.4	/	/	.	/
COc1ccc(-c2csc3nc(C(C)C)oc(=O)c23)cc1OC	.	.	.	.	24
COc1ccc(NC(=O)N[C@@H]2CC[C@@H](CC(=O)NC3CCC3)O[C@@H]2CO)cc1	.	.	/	.	.
CCC[C@@H]1CCCO[C@@](C(=O)NCc2ccccn2)(C(F)(F)F)C1	68.8	.	.	.	.
CCN1CCN(CCNC(=O)c2ccc3c(c2)N(Cc2ccc(F)cc2)C(=O)/C(=C/c2ccccc2)S3)CC1	.	58	.	.	.
Cc1cc(C(=O)N[C@@H](c2ccccc2)[C@]2(C)C[C@H]2[C@@H](C)C(=O)Nc2ccc3ccccc3c2)no1	77	.	.	.	/
CO[C@@H]1CN(C)C(=O)c2ccc(NC(=O)c3cc(C)on3)cc2OC[C@@H](C)N(CC2CC2)C[C@H]1C	.	.	/	.	.
O=C(CCN1CCCCC1)N[C@@H]1CC[C@@H](CCn2cc(-c3ccccc3)nn2)O[C@@H]1CO	.	.	/	.	.
COC(=O)[C@@H]1[C@@H](CO)[C@@H]2Cn3c(cccc3=O)[C@@H]2N1CC1CCOCC1	.	.	/	88	.
CO[C@H]1CN(C)C(=O)c2cc(NC(=O)c3ccccc3F)ccc2OC[C@H](C)N(CC2CCOCC2)C[C@H]1C	80.9	.	/	.	.
Cc1nnc(SCC(=O)Nc2ncc3c(n2)CC(c2ccccc2)CC3=O)s1 (configuration not stated)	/	/	.	.	28.2
CCCC#Cc1ccc([C@H]2[C@@H](CO)N3CCCCN(CC4CCOCC4)C[C@@H]23)cc1	?	.	/	.	.
O=C(N[C@H]1CC[C@H](CCn2cc(-c3ccccn3)nn2)O[C@H]1CO)c1cccnc1	.	.	/	.	.
CCC(=O)N1[C@H](CO)[C@H](c2ccc(-c3cccnc3)cc2)[C@@H]1CN(C)C(C)=O	.	/	/	/	/
CCCCNC(=O)O[C@H]1C[C@@H]2CCN3C(=O)CCC[C@H]([C@H]1CC)[C@H]23	.	.	.	.	.
Cc1ccc(S(=O)(=O)Nc2ccc3c(c2)C(=O)N([C@@H](C)CO)C[C@H](C)[C@@H](CN(C)S(=O)(=O)c2ccccc2)OCCCC[C@H](C)O3)cc1	.	.	/	.	.
O=C(NCC1CCCCC1)[C@H]1N[C@H]2c3ccc(C4=CCCC4)c(=O)n3C[C@H]2[C@@H]1CO	?	.	/	.	.
COc1ccc(-c2ccc3c(c2)[C@H]2[C@H](CCN2C(=O)C2CCCCC2)[C@H](CO)N3C)cc1	.	.	/	.	.
CCN1CCN(Cc2ccc(NC(=O)c3cc(NC(=O)c4cnn(-c5ccccc5)c4N)cc(OC)c3)cc2C(F)(F)F)CC1	81.6	.	.	.	/
Cc1cccc(N2CCN(C(=O)c3ccc4nc[nH]c4c3)CC2)c1C	.	.	.	.	30.5
CCC(=O)N1[C@H](CN(C)C(C)=O)[C@H](c2ccc(-c3cccnc3)cc2)[C@@H]1CO	29	.	/	.	.
C[C@@H]1CN([C@H](C)CO)C(=O)Cc2cc(NC(=O)CCC(F)(F)F)ccc2O[C@@H]1CN(C)C(=O)Nc1cccc2ccccc12	30.2	.	/	.	.
SMILES	DENV2 CPE rescue	AF4-AF9 inh	CaV13 FRET inh	S100A4 inh HTS	SIRT5 block
CCN1[C@@H]2Cn3c(ccc(/C=C/c4ccccc4)c3=O)[C@H]1[C@@H](C(=O)NC1Cc3ccccc3C1)[C@@H]2CO	32	.	/	.	.
C[C@H](CO)N1C[C@H](C)[C@@H](CN(C)C(=O)Nc2cccc3ccccc23)Oc2c(NS(=O)(=O)c3ccc(Cl)cc3)cccc2C1=O	.	.	/	.	.
O=C(C1=C[C@H](c2ccc(Br)cc2)C[C@H](OCCCCO)O1)N1CCN(Cc2ccc3c(c2)OCO3)CC1	.	.	/	.	.
C[C@H]1CN([C@@H](C)CO)C(=O)Cc2cc(NC(=O)Nc3ccccc3)ccc2O[C@H]1CN(C)S(=O)(=O)c1ccc(Cl)cc1	.	.	/	.	/
CC(O)[C@H]1CN=C(N)N1CC1CCCCC1 (some centres not stated)	.	.	.	.	16
C[C@@H]1CN([C@@H](C)CO)C(=O)Cc2cc(NC(=O)Nc3ccc(C(F)(F)F)cc3)ccc2O[C@@H]1CN(C)Cc1ccc2c(c1)OCO2	.	.	/	.	.
Cn1cnc(CCNC(=O)C[C@H]2CC[C@H]3[C@@H](COC[C@@H](O)CN3C(=O)C3CC3)O2)c1	.	.	/	85	.
COc1ccc(NC(=O)Nc2cccc3c2O[C@H](CN(C)Cc2ccc(Oc4ccccc4)cc2)[C@H](C)CN([C@H](C)CO)C3=O)cc1	.	.	/	.	.
Cc1noc(C)c1NC(=O)Nc1ccc2c(c1)CC(=O)N([C@H](C)CO)C[C@@H](C)[C@H](CN(C)Cc1ccccc1)O2	.	.	/	.	.
O=C1C=CC(=O)N1Cc1ccccc1	.	47.8	.	.	.
O=C(/C=C/c1ccc(-c2ccc(F)cc2)o1)N1CCCC1	.	.	.	.	21.0
O=C(Nc1ccc(S(=O)(=O)Nc2ncccn2)cc1)c1cccc([N+](=O)[O-])c1	71	.	.	.	.
CC=Cc1ccc2n(c1=O)C[C@@H]1[C@@H](CO)[C@H](C(=O)N3CCc4ccccc4C3)N[C@H]21 (mixture of isomers)	.	.	/	.	.
CCCNC(=O)Nc1ccc2c(c1)C(=O)N(C)[C@H]1CC[C@H](CC(=O)NCc3ccccc3)O[C@@H]1CO2	.	.	/	.	.
O=C(NCC(=O)N1CCN(C(c2ccccc2)c2ccccc2)CC1)c1ccccc1Br	.	.	.	.	20
COc1ccc(N2CCCC2)c(NC(=O)c2ccc([N+](=O)[O-])o2)c1	.	32.2	.	.	.
COc1ccc(CN(C)C[C@H]2Oc3ccc(NS(=O)(=O)c4ccc(OC)cc4)cc3CC(=O)N([C@H](C)CO)C[C@@H]2C)cc1	.	.	/	.	.
